Data set [1] deals with Dual specificity tyrosine-phosphorylation-regulated kinase 1B (Homo sapiens, UniProt Q9Y463). Nature of the data set: Inhibition of DYRK1B (unknown origin) measured after 6 hrs in presence of ATP by Z'-LYTE assay.
Data set [2] has as its system CAL-27. Description: Induction of apoptosis in human CAL-27 cells assessed as BCL-xL level at 10 uM after 24 hrs by Immunoblot analysis relative to control. Format: functional.
Data set [3] has as its system CAL-27. Nature of the data set: Induction of apoptosis in human CAL-27 cells assessed as decrease in FOXO3A phosphorylation at serine 253 residue at 1 uM after 24 hrs by Immunoblot analysis relative to control. Format: functional. More on the design: scale not given: the % may be the effect or the level left.
The subject of data set [4] is CAL-27. Description: Induction of apoptosis in human CAL-27 cells assessed as PARP level at 1 uM after 24 hrs by Immunoblot analysis relative to control. Format: functional.
Data set [5] has as its system CAL-27. Nature of the data set: Induction of apoptosis in human CAL-27 cells assessed as increase in cleaved-PARP level at 10 uM after 24 hrs by Immunoblot analysis relative to control. It is filed as functional. Background: A western blot detects proteins with antibodies after separation by electrophoresis.
In data set [6] the test system is CAL-27. Description: Induction of apoptosis in human CAL-27 cells assessed as BCL-xL level at 1 uM after 24 hrs by Immunoblot analysis relative to control. It is filed as functional.
Data set [7] has as its system CAL-27. Description: Induction of apoptosis in human CAL-27 cells assessed as decrease in AKT phosphorylation at S473 residue at 1 uM after 24 hrs by Immunoblot analysis relative to control. More on the design: scale not given: the % may be the effect or the level left. It is filed as functional.
Data set [8] concerns CAL-27. Description: Induction of apoptosis in human CAL-27 cells assessed as decrease in FOXO3A phosphorylation at serine 253 residue at 0.5 uM after 24 hrs by Immunoblot analysis relative to control. It is filed as functional. More on the design: scale not given: the % may be the effect or the level left.
Data set [9] relates to CAL-27. Nature of the data set: Induction of apoptosis in human CAL-27 cells assessed as PARP level at 10 uM after 24 hrs by Immunoblot analysis relative to control. Format: functional.
In the next data set the test system is FaDu. Nature of the data set: Antiproliferative activity against human FaDu cells assessed as reduction in cell viability at 10 uM measured after 72 hrs by Celltiter-Glo luminescent assay. Format: functional. On the technique in general: In ATP-based viability assays light output follows the ATP content of the culture.
For another data set, the system named is HEK-293T. Nature of the data set: Antiproliferative activity against human HEK293T cells assessed as reduction in cell viability at 10 uM measured after 72 hrs by Celltiter-Glo luminescent assay. It is filed as toxicity, cell-based.
The subject of data set [10] is CAL-27. Nature of the data set: Induction of apoptosis in human CAL-27 cells assessed as decrease in FOXO3A phosphorylation at serine 253 residue at 5 uM after 24 hrs by Immunoblot analysis relative to control. More on the design: scale not given: the % may be the effect or the level left. It is filed as functional.
For data set [11], the target named is Serine/threonine-protein kinase ATR (Homo sapiens) (UniProt Q13535). Nature of the data set: Inhibition of ATR (unknown origin) in human CAL-27 cells measured after 6 hrs by select screen kinase assay. It is filed as cell-based.
Data set [12] has as its system CAL-27. Nature of the data set: Induction of apoptosis in human CAL-27 cells assessed as increase in cleaved-PARP level at 1 uM after 24 hrs by Immunoblot analysis relative to control. It is filed as functional.
For data set [13], the system named is CAL-27. Description: Antiproliferative activity against human CAL-27 cells assessed as reduction in cell viability at 10 uM measured after 72 hrs by Celltiter-Glo luminescent assay. It is filed as functional.
Data set [14] has as its system CAL-27. Description: Induction of apoptosis in human CAL-27 cells assessed as decrease in AKT phosphorylation at S473 residue at 0.5 uM after 24 hrs by Immunoblot analysis relative to control. Format: functional. Also noted: scale not given: the % may be the effect or the level left.
The subject of data set [15] is CAL-27. Nature of the data set: Induction of apoptosis in human CAL-27 cells assessed as decrease in FOXO3A phosphorylation at serine 253 residue at 10 uM after 24 hrs by Immunoblot analysis relative to control. It is filed as functional. Also noted: scale not given: the % may be the effect or the level left.
Data set [16] has as its system CAL-27. Description: Induction of apoptosis in human CAL-27 cells assessed as decrease in AKT phosphorylation at S473 residue at 5 uM after 24 hrs by Immunoblot analysis relative to control. It is filed as functional. Also noted: scale not given: the % may be the effect or the level left.
The subject of data set [17] is CAL-27. Description: Induction of apoptosis in human CAL-27 cells assessed as decrease in AKT phosphorylation at S473 residue at 10 uM after 24 hrs by Immunoblot analysis relative to control. It is filed as functional. Also noted: scale not given: the % may be the effect or the level left.
Data set [18] in a line: Clearance in C57BL/6 mouse at 5 mg/kg, iv measured upto 8 hrs by LC-MS/MS analysis. Format: ADME, organism-based. Conditions: in vivo.
Data set [19] is described as follows: AUC (0-infinity) in C57BL/6 mouse at 10 mg/kg, po measured upto 8 hrs by LC-MS/MS analysis. Also noted: route oral, dose 10 mg/kg, time <=8. It is filed as ADME, organism-based. The conditions noted are these: mouse, in vivo, 8 h.
Data set [20] in a line: Cmax in C57BL/6 mouse at 10 mg/kg, po measured upto 8 hrs by LC-MS/MS analysis. Format: ADME, organism-based. More on the design: route oral, dose 10 mg/kg, time <=8. The conditions noted are these: in vivo.
Data set [21] is described as follows: Half life in C57BL/6 mouse at 5 mg/kg, iv measured upto 8 hrs by LC-MS/MS analysis. Format: ADME, organism-based. Conditions: in vivo.
Data set [22] concerns the target Myosin light chain kinase, smooth muscle (Homo sapiens, UniProt Q15746). Description: Inhibition of MYLK (unknown origin) at 1 uM by kinome scan method.
Data set [23] is described as follows: Half life in C57BL/6 mouse at 10 mg/kg, po measured upto 8 hrs by LC-MS/MS analysis. Format: ADME, organism-based. The conditions noted are these: in vivo.
The target in data set [24] is Receptor-type tyrosine-protein kinase FLT3 (Homo sapiens, UniProt P36888). Nature of the data set: Inhibition of FLT3 (unknown origin) at 1 uM by kinome scan method.
Data set [25] in a line: Oral bioavailability in C57BL/6 mouse at 10 mg/kg measured upto 8 hrs by LC-MS/MS analysis. Conditions: mouse, in vivo, 10 mg/kg, 8 h. Format: ADME, organism-based.
Data set [26] is described as follows: AUC (0-infinity) in C57BL/6 mouse at 5 mg/kg, iv measured upto 8 hrs by LC-MS/MS analysis. It is filed as ADME, organism-based. Also noted: route intravenous, dose 5 mg/kg, time <=8. The conditions noted are these: in vivo.
Data set [27] addresses Cyclin-dependent kinase 8 (Homo sapiens) (UniProt P49336). Nature of the data set: Inhibition of CDK8 (unknown origin) in human CAL-27 cells measured after 6 hrs by select screen kinase assay. Format: cell-based. The essentials:
(§1)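 Cellular kinase profiling by KiNativ in CAL27 head and neck squamous carcinoma cells. Cells were treated with compound at 1 μM for 6 h, then kinase engagement was profiled across the kinome by KiNativ.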

The target of data set [28] is Cyclin-dependent kinase 19 (Homo sapiens) (UniProt Q9BWU1). Nature of the data set: Inhibition of […] (unknown origin) in human CAL-27 cells measured after 6 hrs by select screen kinase assay. Format: cell-based. In short, it runs like this: as §1

SMILES strings stand for the structures. The source made the active and inactive calls. No cut-off for these calls is given here.

Dual specificity tyrosine-phosphorylation-regulated kinase 1B, sequence (Q9Y463 whole entry): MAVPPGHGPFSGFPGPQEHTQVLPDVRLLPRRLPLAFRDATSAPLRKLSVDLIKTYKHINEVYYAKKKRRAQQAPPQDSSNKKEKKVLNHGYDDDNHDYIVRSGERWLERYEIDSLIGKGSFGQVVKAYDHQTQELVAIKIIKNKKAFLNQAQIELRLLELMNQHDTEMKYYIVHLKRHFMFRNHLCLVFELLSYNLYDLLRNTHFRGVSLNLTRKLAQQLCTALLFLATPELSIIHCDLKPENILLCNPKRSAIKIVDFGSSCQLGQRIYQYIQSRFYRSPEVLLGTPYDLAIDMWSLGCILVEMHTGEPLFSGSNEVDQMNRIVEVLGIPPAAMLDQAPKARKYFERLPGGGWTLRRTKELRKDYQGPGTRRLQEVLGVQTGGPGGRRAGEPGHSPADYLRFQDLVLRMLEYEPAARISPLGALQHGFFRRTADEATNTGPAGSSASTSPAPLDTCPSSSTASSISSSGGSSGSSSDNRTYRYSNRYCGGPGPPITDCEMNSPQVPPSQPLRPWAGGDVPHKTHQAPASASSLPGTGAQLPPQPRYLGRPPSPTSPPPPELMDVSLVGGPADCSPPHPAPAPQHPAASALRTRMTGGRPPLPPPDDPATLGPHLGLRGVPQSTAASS
Serine/threonine-protein kinase ATR (Homo sapiens), sequence (Q13535 whole entry, looked up): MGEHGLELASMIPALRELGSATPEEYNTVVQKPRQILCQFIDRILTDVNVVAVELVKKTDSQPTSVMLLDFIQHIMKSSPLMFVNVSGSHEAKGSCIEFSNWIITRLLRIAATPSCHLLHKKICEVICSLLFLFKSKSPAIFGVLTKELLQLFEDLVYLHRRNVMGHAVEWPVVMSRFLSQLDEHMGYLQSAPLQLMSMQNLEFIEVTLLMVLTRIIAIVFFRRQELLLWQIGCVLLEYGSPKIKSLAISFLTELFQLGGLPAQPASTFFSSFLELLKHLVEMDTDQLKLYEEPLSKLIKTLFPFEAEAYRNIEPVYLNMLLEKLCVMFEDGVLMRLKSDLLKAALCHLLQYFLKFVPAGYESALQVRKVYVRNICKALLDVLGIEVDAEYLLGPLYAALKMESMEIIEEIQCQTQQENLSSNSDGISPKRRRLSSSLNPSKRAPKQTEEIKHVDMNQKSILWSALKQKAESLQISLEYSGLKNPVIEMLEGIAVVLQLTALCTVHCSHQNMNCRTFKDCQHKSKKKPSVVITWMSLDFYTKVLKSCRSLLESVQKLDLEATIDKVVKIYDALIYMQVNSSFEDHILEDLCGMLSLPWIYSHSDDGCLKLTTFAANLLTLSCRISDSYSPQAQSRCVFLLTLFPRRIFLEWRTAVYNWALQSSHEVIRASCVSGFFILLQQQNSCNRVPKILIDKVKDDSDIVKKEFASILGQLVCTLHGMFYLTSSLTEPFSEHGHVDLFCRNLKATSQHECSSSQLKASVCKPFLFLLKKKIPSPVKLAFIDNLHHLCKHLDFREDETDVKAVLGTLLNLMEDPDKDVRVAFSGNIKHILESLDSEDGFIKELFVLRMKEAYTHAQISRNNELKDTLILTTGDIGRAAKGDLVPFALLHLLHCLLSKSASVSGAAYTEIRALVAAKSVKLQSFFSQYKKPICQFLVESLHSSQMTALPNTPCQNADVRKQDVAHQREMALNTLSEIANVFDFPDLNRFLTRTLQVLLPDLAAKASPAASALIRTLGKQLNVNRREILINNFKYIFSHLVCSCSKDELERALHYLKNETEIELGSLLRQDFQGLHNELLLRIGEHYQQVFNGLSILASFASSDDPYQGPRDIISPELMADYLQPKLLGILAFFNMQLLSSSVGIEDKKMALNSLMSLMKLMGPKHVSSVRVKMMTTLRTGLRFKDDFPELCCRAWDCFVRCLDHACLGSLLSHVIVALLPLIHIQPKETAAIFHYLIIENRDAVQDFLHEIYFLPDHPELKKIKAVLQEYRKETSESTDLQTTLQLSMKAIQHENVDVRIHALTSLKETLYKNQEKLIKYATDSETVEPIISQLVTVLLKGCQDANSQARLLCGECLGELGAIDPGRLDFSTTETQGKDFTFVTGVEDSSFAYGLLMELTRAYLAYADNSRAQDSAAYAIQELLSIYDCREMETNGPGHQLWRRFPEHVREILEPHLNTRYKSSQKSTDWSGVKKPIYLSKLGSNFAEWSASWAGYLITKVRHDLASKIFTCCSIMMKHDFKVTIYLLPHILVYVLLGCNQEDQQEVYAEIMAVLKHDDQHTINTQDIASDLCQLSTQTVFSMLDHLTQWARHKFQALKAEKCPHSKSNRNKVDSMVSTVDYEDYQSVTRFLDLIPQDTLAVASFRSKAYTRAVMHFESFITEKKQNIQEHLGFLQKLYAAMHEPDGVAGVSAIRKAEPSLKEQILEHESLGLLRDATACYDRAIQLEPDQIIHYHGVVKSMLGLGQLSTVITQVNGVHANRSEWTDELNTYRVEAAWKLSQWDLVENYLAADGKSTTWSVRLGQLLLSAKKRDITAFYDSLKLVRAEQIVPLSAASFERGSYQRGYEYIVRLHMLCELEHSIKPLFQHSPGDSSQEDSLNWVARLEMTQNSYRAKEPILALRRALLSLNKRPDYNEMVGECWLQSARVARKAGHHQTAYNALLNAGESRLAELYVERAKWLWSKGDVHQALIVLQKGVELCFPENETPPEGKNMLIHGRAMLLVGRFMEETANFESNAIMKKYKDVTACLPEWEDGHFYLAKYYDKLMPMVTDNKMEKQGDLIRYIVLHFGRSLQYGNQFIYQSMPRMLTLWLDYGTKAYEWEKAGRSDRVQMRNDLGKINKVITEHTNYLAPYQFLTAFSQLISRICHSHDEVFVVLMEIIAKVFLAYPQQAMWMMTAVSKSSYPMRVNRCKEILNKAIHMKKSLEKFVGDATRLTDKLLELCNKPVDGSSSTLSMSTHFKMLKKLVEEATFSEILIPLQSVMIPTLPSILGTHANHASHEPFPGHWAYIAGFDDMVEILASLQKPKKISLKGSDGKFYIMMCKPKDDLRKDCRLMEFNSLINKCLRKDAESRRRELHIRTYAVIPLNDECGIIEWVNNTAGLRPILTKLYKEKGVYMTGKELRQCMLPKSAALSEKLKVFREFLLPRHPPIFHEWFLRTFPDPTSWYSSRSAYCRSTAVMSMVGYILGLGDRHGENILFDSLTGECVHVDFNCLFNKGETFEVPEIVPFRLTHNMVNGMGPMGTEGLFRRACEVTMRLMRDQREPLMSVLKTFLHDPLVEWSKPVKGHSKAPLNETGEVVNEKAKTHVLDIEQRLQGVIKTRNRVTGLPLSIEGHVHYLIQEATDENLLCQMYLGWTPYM
Receptor-type tyrosine-protein kinase FLT3, sequence (P36888 whole entry): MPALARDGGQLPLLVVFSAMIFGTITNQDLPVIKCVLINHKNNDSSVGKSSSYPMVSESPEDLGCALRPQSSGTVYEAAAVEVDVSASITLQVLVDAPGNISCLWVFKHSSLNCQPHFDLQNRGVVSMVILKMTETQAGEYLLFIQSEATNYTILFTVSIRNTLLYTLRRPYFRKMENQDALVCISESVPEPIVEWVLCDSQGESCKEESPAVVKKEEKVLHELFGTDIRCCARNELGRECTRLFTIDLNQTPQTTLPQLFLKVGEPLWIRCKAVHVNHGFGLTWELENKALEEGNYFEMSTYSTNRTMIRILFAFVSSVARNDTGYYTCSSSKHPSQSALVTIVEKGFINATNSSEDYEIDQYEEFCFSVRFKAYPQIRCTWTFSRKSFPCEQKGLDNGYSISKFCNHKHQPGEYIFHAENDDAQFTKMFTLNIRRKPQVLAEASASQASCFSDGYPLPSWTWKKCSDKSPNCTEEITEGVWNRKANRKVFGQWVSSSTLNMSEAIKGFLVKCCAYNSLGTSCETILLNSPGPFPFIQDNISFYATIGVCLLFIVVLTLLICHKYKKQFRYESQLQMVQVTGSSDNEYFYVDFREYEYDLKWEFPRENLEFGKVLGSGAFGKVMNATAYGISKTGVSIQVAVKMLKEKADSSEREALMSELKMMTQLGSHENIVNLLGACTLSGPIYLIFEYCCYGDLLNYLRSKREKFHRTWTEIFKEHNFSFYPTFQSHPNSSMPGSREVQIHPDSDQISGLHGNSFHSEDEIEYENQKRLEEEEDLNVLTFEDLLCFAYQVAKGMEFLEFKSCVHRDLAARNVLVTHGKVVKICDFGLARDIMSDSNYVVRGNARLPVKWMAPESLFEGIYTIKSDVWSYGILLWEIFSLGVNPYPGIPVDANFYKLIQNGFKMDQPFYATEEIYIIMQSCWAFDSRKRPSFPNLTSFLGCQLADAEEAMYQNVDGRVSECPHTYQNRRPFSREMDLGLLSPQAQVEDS
Cyclin-dependent kinase 8 (Homo sapiens), sequence (P49336 whole entry): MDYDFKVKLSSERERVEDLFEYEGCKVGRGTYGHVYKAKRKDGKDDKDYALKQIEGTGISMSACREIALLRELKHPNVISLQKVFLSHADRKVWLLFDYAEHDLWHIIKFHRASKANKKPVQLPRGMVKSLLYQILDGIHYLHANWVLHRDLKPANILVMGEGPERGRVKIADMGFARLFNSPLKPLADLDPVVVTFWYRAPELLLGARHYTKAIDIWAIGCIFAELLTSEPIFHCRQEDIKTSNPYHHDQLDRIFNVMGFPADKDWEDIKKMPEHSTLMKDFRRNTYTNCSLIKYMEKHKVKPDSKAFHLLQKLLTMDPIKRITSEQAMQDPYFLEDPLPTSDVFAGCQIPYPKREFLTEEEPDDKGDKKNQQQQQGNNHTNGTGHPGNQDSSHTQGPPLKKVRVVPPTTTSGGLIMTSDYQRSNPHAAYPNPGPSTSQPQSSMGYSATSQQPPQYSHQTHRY

As a reminder, the IC50 is the concentration that inhibits the measured activity by half. For `CN1Cc2nn(C)cc2-c2cnc3[nH]cc(c3c2)-c2cnn(c2)CCCCC1=O`, the IC50 in data set [1] worked out at 150 nM.
For `O=C(O)c1ccc2c(c1)nc(Nc1cccc(Cl)c1)c1ccncc12` [SILMITASERTIB], the Activity worked out at 103% in the data set with CAL-27 [2]; 150% in the data set on CAL-27 [3]; 127% with CAL-27 [4]; 871% in the data set with CAL-27 [5]; 80% in the data set on CAL-27 [6]; 53% in the data set with CAL-27 [7]. The Activity is reported as 103% in the data set with CAL-27 [8]; 137% in the data set on CAL-27 [9]; 75% in the data set on FaDu; “Active” in the data set with HEK-293T; 139% in the data set on CAL-27 [10]; 201% in the data set on CAL-27 [12]. The Activity in the data set on CAL-27 [13] was determined as 80%; with CAL-27 [14], 54%; in the data set on CAL-27 [15], 150%; in the data set with CAL-27 [16], 85%; in the data set with CAL-27 [17], 85%. Further, in [11], the inhibition result is “Active”.
`CN1Cc2nn(C)c(C#N)c2-c2cnc3[nH]nc(c3c2)-c2cn(nc2C(F)(F)F)CCCC1=O`: the IC50 in [1] turned out to be 929 nM.
As for `COc1c2c(nn1C)CN(C(C)C)C(=O)CCCn1cc(c(C(F)(F)F)n1)-c1c(C)[nH]c3ncc-2cc13`, the Activity in the data set on CAL-27 [2] was determined as 61%; with CAL-27 [4], 113%; in the data set with CAL-27 [5], 145%; in the data set on CAL-27 [6] it was 79%; with CAL-27 [9] it was 117%; with CAL-27 [12] it was 119%.
For the molecule `COc1c2c(nn1C)CN(C(C)C)C(=O)CCCn1cc(c(C(F)(F)F)n1)-c1c[nH]c3ncc-2cc13`, the Activity with CAL-27 [2] amounted to 84%; in the data set on CAL-27 [4], 110%; with CAL-27 [5] it was 538%; in the data set with CAL-27 [6] it was 130%; with CAL-27 [9], 112%; in the data set on CAL-27 [12], 140%.
As a reminder, the clearance is the rate of elimination divided by the concentration. One may read the AUC as the area under the concentration-time curve, a measure of exposure. By Cmax is commonly meant the highest concentration seen after dosing. For orientation: half-life means the time in which the quantity being followed falls by half. As to `CN1Cc2nn(C)c(C#N)c2-c2cnc3[nH]cc(c3c2)-c2cn(nc2C(F)(F)F)CCCC1=O`, in [18], the clearance was found to be 167 mL/min/kg. Further, the figures for the AUC in data set [19] and in data set [26] were 23.6 ng·h/mL and 504.9 ng·h/mL, respectively. Further, the Cmax in [20] is 11.6 µM. Moreover, in the data set on HEK-293T, the Activity result was “Non-Toxic”. In addition, the results for the half-life in data set [21] and in data set [23] were 0.3 h and 2 h, respectively. In addition, the values for the IC50 in [22] and in data set [24] were 334 nM and 354 nM, respectively. In [25], the F was 1.1%.
As to `CN1Cc2nn(C)c(C#N)c2-c2cnc3[nH]cc(c3n2)-c2cn(nc2C(F)(F)F)CCCC1=O`, the IC50 in data set [1] worked out at 18 nM.
On to `Cc1[nH]c2ncc3cc2c1-c1cn(nc1C(F)(F)F)CCCC(=O)N(C)Cc1nn(C)c(C#N)c1-3`, for which the Activity is 105% with CAL-27 [2]; 120% in the data set on CAL-27 [4]; 190% with CAL-27 [5]; 103% in the data set with CAL-27 [6]; 134% in the data set with CAL-27 [9]; 133% in the data set on CAL-27 [12].
Regarding `COc1ccc2c(c1)[nH]c1c(C)nccc12` [HARMINE], the Activity in the data set with CAL-27 [2] came out at 93%; in the data set on CAL-27 [3], 107%; in the data set with CAL-27 [4], 113%; with CAL-27 [5] it was 210%; in the data set on CAL-27 [6], 92%; in the data set with CAL-27 [7], 93%. Further, the Activity with CAL-27 [8] is given as 82%; with CAL-27 [9], 141%; with HEK-293T it was “Active”; with CAL-27 [10] it was 110%; with CAL-27 [12], 139%; in the data set on CAL-27 [14], 64%. Further, the Activity in the data set with CAL-27 [15] was determined as 90%; in the data set on CAL-27 [16] it was 133%; in the data set with CAL-27 [17] it was 143%. Further, in the data set with FaDu, the result was inactive. Moreover, the inhibition result in [27] and in [28] was “Active” throughout.
`CN1Cc2nn(C)c(C#N)c2-c2cc3c(c[nH]c3nn2)-c2cn(nc2C(F)(F)F)CCCC1=O`: the IC50 in [1] worked out at 3050 nM.
